According to ChEMBL document CHEMBL3045304, “Sesquiterpene lactones with potential use as natural herbicide models. 2. guaianolides” (2000):
Active and inactive are the calls of the source. No cut-off for these calls is given here.

How the values were obtained:
Allium cepa [1] = assay: Inhibition of root length of Allium cepa cv. Valenciana (onion) at 0.1 mM or 1 mM after 5 days relative to untreated control; assay type: functional
Lepidium sativum [2] = assay: Stimulation of root length of Lepidium sativum at 0.1 mM or 1 mM after 5 days relative to untreated control; assay type: functional
Lactuca sativa [3] = assay: Stimulation of hypocotyl length of Lactuca sativa cv. Roman (lettuce) at 0.1 mM or 1 mM after 5 days relative to untreated control; assay type: functional
Outline: (§1)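 Lettuce and tomato seeds, 25 per dish on filter paper, received 5 mL test solution. Incubation was 5 days in the dark at 25 °C, with four replicates per concentration. Solutions were made at 10^-3 or 10^-4 M in 10 mM MES, diluted serially, and adjusted to pH 6.0. Parallel controls were run. Results are % difference from control.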

Solanum lycopersicum [4] = assay: Stimulation of root length of Solanum lycopersicum cv. Tres Cantos (tomato) at 0.1 mM or 1 mM after 5 days relative to untreated control; assay type: functional; outline: as §1
Lepidium sativum [5] = assay: Inhibition of root length of Lepidium sativum at 0.1 mM or 1 mM after 4 days relative to untreated control
Triticum aestivum [6] = assay: Inhibition of root length of Triticum aestivum cv. Cortex (wheat) at 0.1 mM or 1 mM after 5 days relative to untreated control; assay type: functional
Outline: (§2)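 Wheat: 10 seeds per dish on filter paper with 5 mL test solution, 5 days in the dark at 25 °C, 10 replicates per concentration. Stock test solutions were 10^-3 or 10^-4 M in 10 mM MES, with lower levels made by dilution, all at pH 6.0. Parallel controls were run. Output is % difference from control.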

Lactuca sativa [7] = assay: Inhibition of germination of Lactuca sativa cv. Roman (lettuce) at 0.1 mM or 1 mM after 5 days relative to untreated control; assay type: functional; outline: as §1
Lepidium sativum [8] = assay: Inhibition of hypocotyl length of Lepidium sativum at 0.1 mM or 1 mM after 5 days relative to untreated control; assay type: functional
Triticum aestivum [9] = assay: Inhibition of germination of Triticum aestivum cv. Cortex (wheat) at 0.1 mM or 1 mM after 5 days relative to untreated control; assay type: functional; outline: as §2
Triticum aestivum [10] = assay: Stimulation of germination of Triticum aestivum cv. Cortex (wheat) at 0.1 mM or 1 mM after 5 days relative to untreated control; assay type: functional; outline: as §2
Allium cepa [11] = assay: Stimulation of germination of Allium cepa cv. Valenciana (onion) at 0.1 mM or 1 mM after 5 days relative to untreated control; assay type: functional
Allium cepa [12] = assay: Stimulation of root length of Allium cepa cv. Valenciana (onion) at 0.1 mM or 1 mM after 7 days relative to untreated control
Triticum aestivum [13] = assay: Stimulation of hypocotyl length of Triticum aestivum cv. Cortex (wheat) at 0.1 mM or 1 mM after 5 days relative to untreated control; assay type: functional; outline: as §2
Solanum lycopersicum [14] = assay: Inhibition of germination of Solanum lycopersicum cv. Tres Cantos (tomato) at 0.1 mM or 1 mM after 5 days relative to untreated control; assay type: functional; outline: as §1
Lepidium sativum [15] = assay: Stimulation of hypocotyl length of Lepidium sativum at 0.1 mM or 1 mM after 5 days relative to untreated control; assay type: functional
Allium cepa [16] = assay: Stimulation of hypocotyl length of Allium cepa cv. Valenciana (onion) at 0.1 mM or 1 mM after 7 days relative to untreated control
Triticum aestivum [17] = assay: Stimulation of root length of Triticum aestivum cv. Cortex (wheat) at 0.1 mM or 1 mM after 5 days relative to untreated control; assay type: functional; outline: as §2
Solanum lycopersicum [18] = assay: Stimulation of germination of Solanum lycopersicum cv. Tres Cantos (tomato) at 0.1 mM or 1 mM after 5 days relative to untreated control; assay type: functional; outline: as §1
Lactuca sativa [19] = assay: Inhibition of hypocotyl length of Lactuca sativa cv. Roman (lettuce) at 0.1 mM or 1 mM after 5 days relative to untreated control; assay type: functional; outline: as §1
Allium cepa [20] = assay: Inhibition of germination of Allium cepa cv. Valenciana (onion) at 0.1 mM or 1 mM after 5 days relative to untreated control; assay type: functional
Solanum lycopersicum [21] = assay: Stimulation of hypocotyl length of Solanum lycopersicum cv. Tres Cantos (tomato) at 0.1 mM or 1 mM after 5 days relative to untreated control; assay type: functional; outline: as §1
Lactuca sativa [22] = assay: Stimulation of germination of Lactuca sativa cv. Roman (lettuce) at 0.1 mM or 1 mM after 5 days relative to untreated control; assay type: functional; outline: as §1
Solanum lycopersicum [23] = assay: Inhibition of hypocotyl length of Solanum lycopersicum cv. Tres Cantos (tomato) at 0.1 mM or 1 mM after 5 days relative to untreated control; assay type: functional; outline: as §1
Triticum aestivum [24] = assay: Inhibition of hypocotyl length of Triticum aestivum cv. Cortex (wheat) at 0.1 mM or 1 mM after 5 days relative to untreated control; assay type: functional; outline: as §2
Allium cepa [25] = assay: Inhibition of hypocotyl length of Allium cepa cv. Valenciana (onion) at 0.1 mM or 1 mM after 7 days relative to untreated control
Lactuca sativa [26] = assay: Stimulation of root length of Lactuca sativa cv. Roman (lettuce) at 0.1 mM or 1 mM after 5 days relative to untreated control; assay type: functional; outline: as §1
Lepidium sativum [27] = assay: Inhibition of germination of Lepidium sativum at 0.1 mM or 1 mM after 4 days relative to untreated control
Solanum lycopersicum [28] = assay: Inhibition of root length of Solanum lycopersicum cv. Tres Cantos (tomato) at 0.1 mM or 1 mM after 5 days relative to untreated control; assay type: functional; outline: as §1
Lactuca sativa [29] = assay: Inhibition of root length of Lactuca sativa cv. Roman (lettuce) at 0.1 mM or 1 mM after 5 days relative to untreated control; assay type: functional; outline: as §1
Lepidium sativum [30] = assay: Inhibition of hypocotyl length of Lepidium sativum at 0.1 mM or 1 mM after 4 days relative to untreated control
Allium cepa [31] = assay: Inhibition of hypocotyl length of Allium cepa cv. Valenciana (onion) at 0.1 mM or 1 mM after 5 days relative to untreated control; assay type: functional
Allium cepa [32] = assay: Stimulation of hypocotyl length of Allium cepa cv. Valenciana (onion) at 0.1 mM or 1 mM after 5 days relative to untreated control; assay type: functional
Allium cepa [33] = assay: Stimulation of germination of Allium cepa cv. Valenciana (onion) at 0.1 mM or 1 mM after 7 days relative to untreated control
Lepidium sativum [34] = assay: Inhibition of germination of Lepidium sativum at 0.1 mM or 1 mM after 5 days relative to untreated control; assay type: functional
Lepidium sativum [35] = assay: Inhibition of germination of Lepidium sativum at 0.1 mM or 1 mM after 4 days relative to untreated control; parameters: scale not given: the % may be the effect or the level left
Allium cepa [36] = assay: Stimulation of root length of Allium cepa cv. Valenciana (onion) at 0.1 mM or 1 mM after 5 days relative to untreated control; assay type: functional

Compound | Activity (Lepidium sativum [2]) | Activity (Lactuca sativa [3]) [%] | Activity (Solanum lycopersicum [4]) [%] | inhibition (INH) (Triticum aestivum [6]) [%] | Activity (Triticum aestivum [10]) | Activity (Triticum aestivum [13]) [%] | Activity (Lepidium sativum [15]) | Activity (Triticum aestivum [17]) [%] | Activity (Solanum lycopersicum [18]) | inhibition (INH) (Lactuca sativa [19]) [%] | inhibition (Allium cepa [20]) | Activity (Solanum lycopersicum [21]) | Activity (Lactuca sativa [22]) | inhibition (INH) (Triticum aestivum [24]) [%] | Activity (Lactuca sativa [26]) | inhibition (INH) (Solanum lycopersicum [28]) [%] | further results
C=C1CC[C@H]2C(=C)CC[C@@H](C(=C)CO)[C@H](O)[C@@H]12 | inactive | <20 | <20 | 20 | inactive | <20 | inactive | 20 | 20% | <20 | inactive | inactive | inactive | <20 | inactive | <20 | inhibition (Allium cepa [1]): inactive; inhibition (Lepidium sativum [5]): inactive; inhibition (Lactuca sativa [7]): inactive; inhibition (Lepidium sativum [8]): inactive; inhibition (Triticum aestivum [9]): inactive; Activity (Allium cepa [11]): inactive; Activity (Allium cepa [12]): inactive; inhibition (INH) (Solanum lycopersicum [14]): 20%; Activity (Allium cepa [16]): inactive; inhibition (Solanum lycopersicum [23]): inactive; inhibition (Allium cepa [25]): inactive; Activity (Lepidium sativum [27]): inactive; inhibition (Lepidium sativum [27]): inactive; inhibition (Lactuca sativa [29]): inactive
COc1nc(C)nc(NC(=O)NS(=O)(=O)c2ccccc2OCCCl)n1 [LOGRAN] | >40% | >40 | >40 | 20 | 20% | 20 | >40% | 20 | inactive | >40 | inactive | >40% | >40% | 20 | >40% | >40 | inhibition (INH) (Allium cepa [1]): >40%; inhibition (INH) (Lepidium sativum [30]): >40%; inhibition (INH) (Lepidium sativum [5]): >40%; inhibition (INH) (Lactuca sativa [7]): >40%; inhibition (INH) (Triticum aestivum [9]): 20%; inhibition (INH) (Allium cepa [31]): >40%; Activity (Allium cepa [32]): >40%; Activity (Allium cepa [33]): inactive; inhibition (Solanum lycopersicum [14]): inactive; inhibition (INH) (Lepidium sativum [34]): 20%; inhibition (INH) (Solanum lycopersicum [23]): >40%; Activity (Lepidium sativum [35]): 20%; Activity (Allium cepa [36]): >40%; inhibition (INH) (Lactuca sativa [29]): >40%
